Measured values taken from ChEMBL document CHEMBL1134663, “Investigation of 5-nitrofuran derivatives: synthesis, antibacterial activity, and quantitative structure-activity relationships” (J Med Chem, 2001).

Assays:
Staphylococcus aureus = assay: Activity against gram-positive Staphylococcus aureus strain ATCC 25923 bacteria; type: functional, organism-based; details: read-out: Log 1/IC50 (converted)
Method in brief: (§1)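 Sequential broth macrodilution. S. aureus was grown in TSB at 37 °C and C. crescentus in PYE (peptone, yeast extract, 0.8 mM MgSO4, 0.5 mM CaCl2) at 30 °C. Inoculum was an 8 h exponential culture diluted to about 2 × 10^5 bacteria/mL and added 1:1 to 2-fold serial dilutions. Incubation was 12 h (S. aureus) or 20 h (C. crescentus). Growth was read at A600, and the 50% growth inhibition concentration is reported as log(1/IC50), µmol/mL.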

Caulobacter vibrioides = assay: Compound was tested against gram-negative Caulobacter crescentus, strain NA 1000 bacteria; type: functional, organism-based; details: read-out: Log 1/IC50 (converted); method in brief: as §1

SMILES | IC50 (Staphylococcus aureus) [mM] | IC50 (Caulobacter vibrioides) [mM]
N#Cc1ccc2c(c1)C(=O)/C(=C/c1ccc([N+](=O)[O-])o1)O2 | 3.16 | 4.57
O=C1/C(=C/c2ccc([N+](=O)[O-])o2)Oc2ccccc21 | 0.302 | 1.29
CC(=O)Oc1ccccc1C(=O)/C=C/c1ccc([N+](=O)[O-])o1 | 6.92 | 42.7
CC(=O)Oc1ccc([N+](=O)[O-])cc1C(=O)/C=C/c1ccc([N+](=O)[O-])o1 | 16.2 | 14.8
O=C1/C(=C/c2ccc([N+](=O)[O-])o2)Oc2ccc(Cl)cc21 | 0.575 | 5.25
CCc1ccc2c(c1)C(=O)/C(=C/c1ccc([N+](=O)[O-])o1)O2 | 0.447 | 2.75
O=C1/C(=C/c2ccc([N+](=O)[O-])o2)Oc2ccc([N+](=O)[O-])cc21 | 3.98 | 11.7
Cc1ccc2c(c1)C(=O)/C(=C/c1ccc([N+](=O)[O-])o1)O2 | 0.115 | 1.26
CCc1ccc(OC(C)=O)c(C(=O)/C=C/c2ccc([N+](=O)[O-])o2)c1 | 3.98 | 
CCCc1ccc2c(c1)C(=O)/C(=C/c1ccc([N+](=O)[O-])o1)O2 | 0.447 | 3.09
O=C1/C(=C/c2ccc([N+](=O)[O-])o2)Oc2ccc(Br)cc21 | 0.661 | 3.16
COc1ccc2c(c1)C(=O)/C(=C/c1ccc([N+](=O)[O-])o1)O2 | 0.151 | 1.05

Continued, values first:

IC50 (Staphylococcus aureus) [mM] | IC50 (Caulobacter vibrioides) [mM] | SMILES
17 | 14.8 | O=C(/C=C/c1ccc([N+](=O)[O-])o1)c1cc([N+](=O)[O-])ccc1O
15.8 |  | CCc1ccc(O)c(C(=O)/C=C/c2ccc([N+](=O)[O-])o2)c1
7.24 | 64.6 | O=C(/C=C/c1ccc([N+](=O)[O-])o1)c1ccccc1O
10 | 50.1 | CC(=O)Oc1ccc(Cl)cc1C(=O)/C=C/c1ccc([N+](=O)[O-])o1
11.7 |  | O=C(/C=C/c1ccc([N+](=O)[O-])o1)c1cc(Cl)ccc1O
4.79 |  | CC(=O)Oc1ccc(C)cc1C(=O)/C=C/c1ccc([N+](=O)[O-])o1
6.61 |  | Cc1ccc(O)c(C(=O)/C=C/c2ccc([N+](=O)[O-])o2)c1
